Calls of active or inactive are those of the source. No cut-off for these calls is given here.

This assay concerns the target T1, Perforin-1 (Homo sapiens) (UniProt P14222).
T1 sequence (whole entry): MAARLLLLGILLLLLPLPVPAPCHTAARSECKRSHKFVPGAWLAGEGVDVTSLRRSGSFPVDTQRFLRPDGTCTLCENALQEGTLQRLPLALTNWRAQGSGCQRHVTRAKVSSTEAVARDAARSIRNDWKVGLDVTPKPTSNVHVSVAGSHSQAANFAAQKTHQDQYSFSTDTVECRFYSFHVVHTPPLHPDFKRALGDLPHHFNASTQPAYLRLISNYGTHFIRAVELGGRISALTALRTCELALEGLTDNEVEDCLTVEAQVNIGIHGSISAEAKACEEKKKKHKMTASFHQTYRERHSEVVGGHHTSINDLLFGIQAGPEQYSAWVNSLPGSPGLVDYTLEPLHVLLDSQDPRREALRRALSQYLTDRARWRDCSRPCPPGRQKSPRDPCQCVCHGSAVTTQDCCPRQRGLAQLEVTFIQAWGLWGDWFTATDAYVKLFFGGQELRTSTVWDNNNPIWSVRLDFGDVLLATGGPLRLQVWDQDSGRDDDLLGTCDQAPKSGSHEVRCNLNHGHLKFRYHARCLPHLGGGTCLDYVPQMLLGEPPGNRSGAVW
The experiment in a line: Inhibition of perforin released from human KHYG-1 NK cells assessed as inhibition of perforin mediated lysis of human K562 cells at 20 uM by measuring 51Cr release incubated for 20 mins by gamma counting analysis relative to control. It counts as cell-based. Particulars: in the assay text read “incubated for 30 mins” for “incubated for 20 mins”. The method in brief: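 KHYG-1 human NK effector cells preincubated with inhibitor (20 μM) in medium for 30 min at room temperature. 51Cr-labelled K562 leukaemia target cells then added and incubated 4 h at 37 °C. Lysis read as 51Cr release. Percent inhibition calculated against untreated control.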

Regarding `CS(=O)(=O)Nc1ccc(-c2ccc(-c3ccc4c(c3)COC4=O)s2)cc1`, the inhibition entry was “inactive”.

(Values after ChEMBL document CHEMBL3751704, “Diarylthiophenes as inhibitors of the pore-forming protein perforin” (Bioorg Med Chem Lett, 2016).)
